HSP90 refold inh – HSP90 inhibitors, primary screen, cell lysate, luminescence; Heat shock protein HSP 90 (rabbit reticulocyte lysate; luciferase refolding); 290,000 tested, 0.91% active; Rabbit reticulocyte lysate, luciferase refolding luminescence, 3 h; AID 1789, 2009; inhibition, % at 5.6 µM;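 active means inhibition above the screen-wide mean plus 3 SD, computed separately per campaign, cut at about 16% in these data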;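 further: 0% = DMSO wells and 100% = 60 µM geldanamycin wells; inhibitors lower the luminescence because luciferase stays unfolded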
SENP8 block-1 – human SENP8 protease inhibitors, primary screen, biochemical, fluorescence, Nedd8 protein substrate, uHTS. recombinant SENP8. inhibition, % at 20 µM. 360,000 tested, 0.64% active. Sentrin-specific protease 8 (Homo sapiens), Q96LD8; in the data active means inhibition mostly above about 40%, no sharp cut-off; inactive means mostly below about 27%
Target sequence (Q96LD8 whole entry, looked up): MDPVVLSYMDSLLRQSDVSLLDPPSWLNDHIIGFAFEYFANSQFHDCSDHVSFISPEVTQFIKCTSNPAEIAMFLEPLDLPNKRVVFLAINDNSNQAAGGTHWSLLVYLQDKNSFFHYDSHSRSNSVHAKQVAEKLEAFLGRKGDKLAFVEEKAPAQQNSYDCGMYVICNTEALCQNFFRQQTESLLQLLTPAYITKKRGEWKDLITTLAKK
SENP6 inh – SENP6 protease inhibitors, primary screen, biochemical, luminescence, uHTS; 330,000 tested, 1.8% active; Recombinant SENP6 catalytic domain, aminoluciferin luminescence; inhibition, % at 10 µM;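 active means inhibition above about 50% at the single tested dose, limit read from the data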;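 further: plate controls were DMSO wells with enzyme for no effect and DMSO wells lacking enzyme for full effect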
Target sequence (Q9GZR1 628-1112 limits assumed): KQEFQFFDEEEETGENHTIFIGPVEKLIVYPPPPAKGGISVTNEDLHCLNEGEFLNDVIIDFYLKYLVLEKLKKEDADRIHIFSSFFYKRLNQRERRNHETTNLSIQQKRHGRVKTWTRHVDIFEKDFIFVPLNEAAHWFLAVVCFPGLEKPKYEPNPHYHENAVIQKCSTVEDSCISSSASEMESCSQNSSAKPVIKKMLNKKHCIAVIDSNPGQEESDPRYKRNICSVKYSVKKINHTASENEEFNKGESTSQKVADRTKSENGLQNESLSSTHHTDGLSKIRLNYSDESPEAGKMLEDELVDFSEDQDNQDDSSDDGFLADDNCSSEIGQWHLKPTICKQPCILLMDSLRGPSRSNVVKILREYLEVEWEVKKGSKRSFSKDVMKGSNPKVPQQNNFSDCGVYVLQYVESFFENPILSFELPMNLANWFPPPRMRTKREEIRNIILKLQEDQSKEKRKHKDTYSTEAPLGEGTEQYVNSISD
SENP7 block – SENP7 protease inhibitors, primary screen, biochemical, luminescence, uHTS | recombinant SENP7, Z-RLRGG-aminoluciferin luminescence, 40 min | inhibition, % at 5 µM | 330,000 tested, 1.5% active;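 active means inhibition above about 50% at the single test dose, limit read from the data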;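 further: plate controls were DMSO with enzyme for no effect and no enzyme buffer wells for full effect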
SENP1 FRET inh – human SENP1 catalytic domain inhibitors, primary screen, biochemical, FRET, uHTS; Sentrin-specific protease 1 (Homo sapiens), Q9P0U3; recombinant SENP1 catalytic domain, CyPet-SUMO1-YPet FRET cleavage; 360,000 tested, 0.21% active; inhibition, % at 10 µM; AID 624204, 2012;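 active means inhibition at least 30% at 10 µM, raw YFP signal under a set limit, fluorescence ratio 0.5 to 1.5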;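 further: 0% = enzyme with DMSO and 100% = no enzyme wells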
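Test system: human SENP1 catalytic domain; medium: Tris pH 8 buffer plus EDTA, NaCl, BME, BSA, NP40, catalase; incubation: 50 min reaction at room temperature; technique: FRET, CFP and YFP emission; controls: no-enzyme low control and enzyme-plus-DMSO high control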
SENP8 block-2 – SENP8 protease inhibitors, primary screen, biochemical, luminescence. 330,000 tested, 1.2% active. purified SENP8, Z-RLRGG-aminoluciferin cleavage. inhibition, % at 10 µM; in the data active means inhibition above about 50%
SENP8 inh conf – human SENP8 protease inhibitors, confirmation, biochemical, Nedd8 protein substrate, single concentration | shares compounds with SENP8 block-1 | purified SENP8, Nedd8-AMC/pro-Nedd8 cleavage fluorescence, 30 min | inhibition, % at 25 µM | 1,400 tested, 15% active | AID 624319, 2012; in the data active means inhibition mostly above about 39%, no sharp cut-off; inactive means mostly below about 34%
Numbers without * were called inactive; / = no result shown. A selection: hits, their analogues and other compounds. The true share with any hit is near 2.9%.

SMILES | HSP90 refold inh | SENP8 block-1 | SENP6 inh | SENP7 block | SENP1 FRET inh | SENP8 block-2 | SENP8 inh conf
CC(C)C[C@H](NC(=O)c1cc2cc(Cl)ccc2n1C)C(=O)N1CCC[C@H]1C(=O)O | -0.1 | 46.7* | -17.4 | 11.3 | 2.5 | -3.1 | 8.4
C[C@H](NC(=O)c1cc2cc(Cl)ccc2n1C)C(=O)N1CCC[C@H]1C(=O)O | -6.9 | 12.6 | -16.2 | 10.2 | -0.8 | -11.5 | /
COc1ccc(CN2CCC2(C)C(=O)NCCc2c[nH]c3ccccc23)c2ccccc12 (stereo not drawn) | / | 11.2 | / | / | -0.1 | / | /
O=C(Cn1cnc2ccccc2c1=O)Nc1nnc(SCc2ccccc2)s1 | -1.1 | 42.1* | 16.7 | 3.3 | 0.1 | 7.3 | 11.6
O=C(NCCCN1CCCC1=O)c1cccc(NS(=O)(=O)c2ccc(Br)cc2)c1 | / | -1.6 | -7.3 | 4.5 | 2.1 | -2.1 | /
CCOC(=O)/C(C#N)=C1/C=Cc2ccccc2N1CC | 3.8 | 40.6* | -7.8 | 2.1 | 0.1 | 5.0 | 18.2
Cc1cccc(C(=O)NC2C(=O)NNC2c2ccc(Cl)cc2)c1 (stereo not drawn) | 10.3 | 44.5* | 18.6 | 14.3 | 0.7 | -2.2 | 22.4
COC(=O)CCCC1=CC2=CC(=O)C(C)(OC(=O)c3cccs3)C(=O)C2=CN1Cc1ccccc1 (stereo not drawn) | / | 12.8 | 24.9 | 5.5 | -36.9 | 15.6 | /
O=c1c(N2CCOCC2)nsnc1N1CCOCC1 | 0.0 | 49.3* | 3.5 | 1.5 | 1.5 | -6.2 | 24.6
O=C(O)c1ccc2nc(C(F)(F)F)[nH]c2c1 | 4.3 | 17.9 | -9.9 | -0.9 | -2.2 | -4.4 | /
Nc1c(C(=O)c2ccccc2)sc2nsc(SCCN3CCCC3)c12 | -1.2 | 43.8* | -11.6 | -2.7 | -39.5 | -8.2 | 13.1
COC(=O)c1ccccc1-c1ccc(C(c2c(C)[nH][nH]c2=O)c2c(C)[nH][nH]c2=O)o1 | 13.0 | 50.4* | 27.1 | 11.9 | 0.8 | 20.4 | 42.0*
COc1cc(CN2CCc3ccccc3C2)cc([N+](=O)[O-])c1O | 2.1 | 14.0 | 3.6 | 1.4 | 2.0 | -0.9 | /
O=C(O)CCc1ccc(-c2ccc(Br)cc2)n1NC(=O)c1ccc([N+](=O)[O-])cc1 | 1.9 | 44.1* | -10.1 | 4.6 | 2.5 | 0.2 | 25.2
COc1ccc(-c2csc(CCN3N=C(C)CC3=O)n2)cc1 | 6.0 | 59.0* | 27.4 | 3.5 | -2.4 | -4.0 | 62.0*
NC(=O)CC(NC(=O)c1ccccc1)c1ccc(NC2CCCCC2)c([N+](=O)[O-])c1 (stereo not drawn) | / | 43.3* | -16.0 | 9.2 | 5.0 | -10.4 | 18.3
CC(C)c1noc2ncc(C(=O)c3cc(Cl)cc(Cl)c3O)cc12 | 2.9 | 45.9* | -2.7 | 2.2 | 18.3 | -6.0 | 18.5
CC1=C(SCCC#N)S/C(=C2\SC(C)=C(SCCC#N)S2)S1 | 3.5 | 45.5* | -5.9 | 2.7 | 0.0 | 2.4 | 69.3*
COc1ccc2ccccc2c1C1CC(=O)N2CN(C3CCCCC3)CSC2=C1C#N (stereo not drawn) | -2.7 | 75.3* | -0.3 | -4.4 | 3.5 | -1.7 | 8.8
Cc1ccc(S(=O)(=O)NC(=O)Nc2ccc(N(C)C)cc2)cc1 | 11.7 | 74.6* | 40.3 | 18.2 | 7.1 | 24.3 | 63.8*
CC(=O)Nc1ccc(C=NNC(=O)CCCC(=O)NN=Cc2ccc(NC(C)=O)cc2)cc1 | / | -25.6 | / | / | 2.5 | / | /
N#Cc1c(Nc2ccccc2)[n+]([O-])c2ccc(Cl)cc2[n+]1[O-] | / | 8.6 | / | / | -38.6 | / | /
C=CCN(c1ccccc1)S(=O)(=O)c1cccc(C(=O)Nc2ccc(N3CCOCC3)cc2)c1 | / | 23.8 | 12.4 | 4.0 | -0.2 | 8.1 | /
O=C1NC(Cc2ccccc2)c2nc3cc(F)ccc3c(=O)n2-c2ncccc21 (stereo not drawn) | / | -11.5 | / | / | -0.4 | / | /
CCCCN=C1NN=C(c2ccc(C)c(C)c2)CS1 | -0.7 | -9.9 | -2.5 | -0.7 | 1.7 | -13.9 | /
SMILES | HSP90 refold inh | SENP8 block-1 | SENP6 inh | SENP7 block | SENP1 FRET inh | SENP8 block-2 | SENP8 inh conf
NC(=O)CC(NC(=O)c1ccccc1)c1ccc(NCCc2ccc(Cl)cc2)c([N+](=O)[O-])c1 (stereo not drawn) | / | 43.7* | 1.3 | 1.2 | 16.4 | -5.1 | -1.3
CN(C(=O)COC(=O)c1nc(Cl)ccc1Cl)c1ccccc1 | 4.8 | 6.2 | -4.9 | 4.1 | -1.1 | 1.5 | /
COc1ccc(/C(N)=N/OC(=O)c2ccc(OC)c([N+](=O)[O-])c2)cc1OC | 1.1 | 10.6 | 2.8 | 4.2 | 1.4 | 9.6 | /
O=C(NC1C(=O)NNC1c1ccccc1)c1ccccc1 (stereo not drawn) | 8.0 | 55.1* | 13.5 | -4.7 | 4.4 | -4.5 | 16.7
CC(=O)Nc1ccc2c(c1)OCCOCCOc1cc(NC(C)=O)ccc1OCCOCCOCCO2 | 0.2 | / | -13.5 | 1.5 | / | -2.3 | /
CC(Nc1c([N+](=O)[O-])c(=O)oc2ccccc12)C(Cl)c1ccccc1 (stereo not drawn) | -1.0 | 51.7* | -12.8 | 4.0 | -0.5 | 1.6 | 10.9
Cc1nc(-c2ccccc2)sc1-c1ccnn1C | -3.3 | -420.4 | -4.4 | 6.8 | 1.2 | -5.0 | /
CCC(C(=O)OCCOCCN(CC)CC)c1ccccc1 (stereo not drawn) | -1.0 | 11.7 | -29.1 | 6.8 | 1.7 | -1.1 | /
Cc1ccc(NC(=O)c2ncn(CCCNCC3CCCO3)n2)cc1C (stereo not drawn) | / | 0.9 | / | / | -2.2 | / | /
COc1cccc(CN(C)S(=O)(=O)c2ccccc2Br)c1 | / | 10.4 | / | 12.5 | 0.4 | / | /
COc1ccc(OC)c(S(=O)(=O)NC2CC(=O)N(c3ccc(C)c(C)c3)C2)c1 (stereo not drawn) | / | -0.2 | -12.8 | -4.6 | -0.2 | 4.9 | /
O=C(NCc1ccccc1OC(F)(F)F)C1CCC(=O)N(CCc2ccccn2)C1 (stereo not drawn) | -0.2 | 3.5 | 7.6 | 5.2 | 0.5 | -1.9 | /
c1ccc2[nH]c(-c3ccncc3)nc2c1 | -4.5 | -363.0 | 12.8 | 7.1 | 0.0 | 1.1 | /
Cc1nc(N2CCOCC2)nc(Oc2ccccc2F)c1[N+](=O)[O-] | -1.8 | 41.4* | 17.7 | 5.2 | -1.0 | 5.4 | 17.1
